Results reported in ChEMBL document CHEMBL1152424, “Syntheses and biological evaluations of carbosilane dendrimers uniformly functionalized with sialyl alpha(2-->3) lactose moieties as inhibitors for human influenza viruses” (Bioorg Med Chem, 2009).
pIC50: −log10 of the molar value.

Columns and labels:
[1] = system: Influenza A virus; assay: Antiviral activity against human influenza virus A/PR/8/38(H1N1) infected in chicken erythrocyte assessed as inhibition of hemagglutination after 1 hr; assay type: functional, organism-based; settings: A/Puerto Rico/8/1934(H1N1)
How it was run: (§1)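 Twofold serial dilutions of inhibitor in PBS pH 6.5 with 0.01% gelatin, mixed with virus (2^2 HA units) for 1 h at 4 °C. Then 0.5% (v/v) chicken erythrocytes added, 1 h at 4 °C. Titer is the maximum dilution giving complete inhibition of hemagglutination. Concentrations are expressed per sialyl lactose unit. Virus was egg-grown and purified.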

[2] = system: H3N2 subtype; assay: Antiviral activity against human influenza virus A/Aichi/2/1968(H3N2) infected in chicken erythrocyte assessed as inhibition of hemagglutination after 1 hr; assay type: functional, organism-based; how it was run: as §1
[3] = system: Influenza A virus; assay: Antiviral activity against human influenza virus A/Memphis/1/71(H3N2) infected in chicken erythrocyte assessed as inhibition of hemagglutination after 1 hr; assay type: functional, organism-based, Influenza A virus (A/Memphis/1/1971(H3N2)); how it was run: as §1
[4] = system: Influenza A virus; assay: Antiviral activity against human influenza virus A/PR/8/38(H1N1) infected in guinea pig erythrocyte assessed as inhibition of hemolysis; assay type: functional, organism-based; settings: A/Puerto Rico/8/1934(H1N1)
How it was run: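 Virus (2^8 HAU) preincubated 1 h at 4 °C with inhibitor in PBS. Then 2.5% (v/v) guinea pig erythrocytes added, 30 min at 4 °C. Cells pelleted, resuspended in 20 mM acetate-buffered saline pH 5.0, 30 min at 37 °C. Hemoglobin released read at A550 against 0.1% Triton X-100 as 100% hemolysis. IC50 expressed per sialyl lactose unit.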

[5] = system: Influenza A virus; assay: Antiviral activity against human influenza virus A/PR/8/38(H1N1) infected in MDCK cells assessed as neutralization of viral infection after 20 hrs by colorimetric assay; assay type: functional, organism-based; settings: A/Puerto Rico/8/1934(H1N1)

`N[C@H]1[C@H]([C@H](O)[C@H](O)CO)O[C@@](O[C@H]2[C@@H](O)[C@@H](CO)O[C@@H](O[C@H]3[C@H](O)[C@@H](O)[C@H](OCCCCCSCCCCCC(=O)NCCC[Si](CCCNC(=O)CCCCCSCCCCCO[C@@H]4O[C@H](CO)[C@@H](O[C@@H]5O[C@H](CO)[C@H](O)[C@H](O[C@]6(C(=O)O)C[C@H](O)[C@@H](N)[C@H]([C@H](O)[C@H](O)CO)O6)[C@H]5O)[C@H](O)[C@H]4O)(CCCNC(=O)CCCCCSCCCCCO[C@@H]4O[C@H](CO)[C@@H](O[C@@H]5O[C@H](CO)[C@H](O)[C@H](O[C@]6(C(=O)O)C[C@H](O)[C@@H](N)[C@H]([C@H](O)[C@H](O)CO)O6)[C@H]5O)[C@H](O)[C@H]4O)CCCNC(=O)CCCCCSCCCCCO[C@@H]4O[C@H](CO)[C@@H](O[C@@H]5O[C@H](CO)[C@H](O)[C@H](O[C@]6(C(=O)O)C[C@H](O)[C@@H](N)[C@H]([C@H](O)[C@H](O)CO)O6)[C@H]5O)[C@H](O)[C@H]4O)O[C@@H]3CO)[C@@H]2O)(C(=O)O)C[C@@H]1O` gave a pIC50 [1] of 4.80, a pIC50 [2] of 5.40 and a pIC50 [3] of 3.60. It also gave a pIC50 [4] of 4.20 and a pIC50 [5] of 4.80.

`N[C@H]1[C@H]([C@H](O)[C@H](O)CO)O[C@@](O[C@H]2[C@@H](O)[C@@H](CO)O[C@@H](O[C@H]3[C@H](O)[C@@H](O)[C@H](OCCCCCSCCC[Si](CCCSCCCCCO[C@@H]4O[C@H](CO)[C@@H](O[C@@H]5O[C@H](CO)[C@H](O)[C@H](O[C@]6(C(=O)O)C[C@H](O)[C@@H](N)[C@H]([C@H](O)[C@H](O)CO)O6)[C@H]5O)[C@H](O)[C@H]4O)(CCCSCCCCCO[C@@H]4O[C@H](CO)[C@@H](O[C@@H]5O[C@H](CO)[C@H](O)[C@H](O[C@]6(C(=O)O)C[C@H](O)[C@@H](N)[C@H]([C@H](O)[C@H](O)CO)O6)[C@H]5O)[C@H](O)[C@H]4O)CCCSCCCCCO[C@@H]4O[C@H](CO)[C@@H](O[C@@H]5O[C@H](CO)[C@H](O)[C@H](O[C@]6(C(=O)O)C[C@H](O)[C@@H](N)[C@H]([C@H](O)[C@H](O)CO)O6)[C@H]5O)[C@H](O)[C@H]4O)O[C@@H]3CO)[C@@H]2O)(C(=O)O)C[C@@H]1O` gave a pIC50 [1] of 4.19, a pIC50 [2] of 4.49 and a pIC50 [3] of 3.60. The pIC50 [4] was 3.90 and the pIC50 [5] was 4.49.

`C[Si](C)(CCC[Si](CCCSCCCCCO[C@@H]1O[C@H](CO)[C@@H](O[C@@H]2O[C@H](CO)[C@H](O)[C@H](O[C@]3(C(=O)O)C[C@H](O)[C@@H](N)[C@H]([C@H](O)[C@H](O)CO)O3)[C@H]2O)[C@H](O)[C@H]1O)(CCCSCCCCCO[C@@H]1O[C@H](CO)[C@@H](O[C@@H]2O[C@H](CO)[C@H](O)[C@H](O[C@]3(C(=O)O)C[C@H](O)[C@@H](N)[C@H]([C@H](O)[C@H](O)CO)O3)[C@H]2O)[C@H](O)[C@H]1O)CCCSCCCCCO[C@@H]1O[C@H](CO)[C@@H](O[C@@H]2O[C@H](CO)[C@H](O)[C@H](O[C@]3(C(=O)O)C[C@H](O)[C@@H](N)[C@H]([C@H](O)[C@H](O)CO)O3)[C@H]2O)[C@H](O)[C@H]1O)CCC[Si](CCCSCCCCCO[C@@H]1O[C@H](CO)[C@@H](O[C@@H]2O[C@H](CO)[C@H](O)[C@H](O[C@]3(C(=O)O)C[C@H](O)[C@@H](N)[C@H]([C@H](O)[C@H](O)CO)O3)[C@H]2O)[C@H](O)[C@H]1O)(CCCSCCCCCO[C@@H]1O[C@H](CO)[C@@H](O[C@@H]2O[C@H](CO)[C@H](O)[C@H](O[C@]3(C(=O)O)C[C@H](O)[C@@H](N)[C@H]([C@H](O)[C@H](O)CO)O3)[C@H]2O)[C@H](O)[C@H]1O)CCCSCCCCCO[C@@H]1O[C@H](CO)[C@@H](O[C@@H]2O[C@H](CO)[C@H](O)[C@H](O[C@]3(C(=O)O)C[C@H](O)[C@@H](N)[C@H]([C@H](O)[C@H](O)CO)O3)[C@H]2O)[C@H](O)[C@H]1O` gave a pIC50 [1] of 4.49, a pIC50 [2] of 4.49 and a pIC50 [3] of 3.60. It also gave a pIC50 [4] of 4.49 and a pIC50 [5] of 5.11.

Molecule `N[C@H]1[C@H]([C@H](O)[C@H](O)CO)O[C@@](O[C@H]2[C@@H](O)[C@@H](CO)O[C@@H](O[C@H]3[C@H](O)[C@@H](O)[C@H](OCCCCCSCCCCCC(=O)NCCC[Si](CCCNC(=O)CCCCCSCCCCCO[C@@H]4O[C@H](CO)[C@@H](O[C@@H]5O[C@H](CO)[C@H](O)[C@H](O[C@]6(C(=O)O)C[C@H](O)[C@@H](N)[C@H]([C@H](O)[C@H](O)CO)O6)[C@H]5O)[C@H](O)[C@H]4O)(CCCNC(=O)CCCCCSCCCCCO[C@@H]4O[C@H](CO)[C@@H](O[C@@H]5O[C@H](CO)[C@H](O)[C@H](O[C@]6(C(=O)O)C[C@H](O)[C@@H](N)[C@H]([C@H](O)[C@H](O)CO)O6)[C@H]5O)[C@H](O)[C@H]4O)c4ccccc4)O[C@@H]3CO)[C@@H]2O)(C(=O)O)C[C@@H]1O` has a pIC50 [1] of 4.80, a pIC50 [2] of 5.10 and a pIC50 [3] of 3.60. It also gave a pIC50 [4] of 4.20 and a pIC50 [5] of 4.60.

`C[Si](C)(CCC[Si](CCCNC(=O)CCCCCSCCCCCO[C@@H]1O[C@H](CO)[C@@H](O[C@@H]2O[C@H](CO)[C@H](O)[C@H](O[C@]3(C(=O)O)C[C@H](O)[C@@H](N)[C@H]([C@H](O)[C@H](O)CO)O3)[C@H]2O)[C@H](O)[C@H]1O)(CCCNC(=O)CCCCCSCCCCCO[C@@H]1O[C@H](CO)[C@@H](O[C@@H]2O[C@H](CO)[C@H](O)[C@H](O[C@]3(C(=O)O)C[C@H](O)[C@@H](N)[C@H]([C@H](O)[C@H](O)CO)O3)[C@H]2O)[C@H](O)[C@H]1O)CCCNC(=O)CCCCCSCCCCCO[C@@H]1O[C@H](CO)[C@@H](O[C@@H]2O[C@H](CO)[C@H](O)[C@H](O[C@]3(C(=O)O)C[C@H](O)[C@@H](N)[C@H]([C@H](O)[C@H](O)CO)O3)[C@H]2O)[C@H](O)[C@H]1O)CCC[Si](CCCNC(=O)CCCCCSCCCCCO[C@@H]1O[C@H](CO)[C@@H](O[C@@H]2O[C@H](CO)[C@H](O)[C@H](O[C@]3(C(=O)O)C[C@H](O)[C@@H](N)[C@H]([C@H](O)[C@H](O)CO)O3)[C@H]2O)[C@H](O)[C@H]1O)(CCCNC(=O)CCCCCSCCCCCO[C@@H]1O[C@H](CO)[C@@H](O[C@@H]2O[C@H](CO)[C@H](O)[C@H](O[C@]3(C(=O)O)C[C@H](O)[C@@H](N)[C@H]([C@H](O)[C@H](O)CO)O3)[C@H]2O)[C@H](O)[C@H]1O)CCCNC(=O)CCCCCSCCCCCO[C@@H]1O[C@H](CO)[C@@H](O[C@@H]2O[C@H](CO)[C@H](O)[C@H](O[C@]3(C(=O)O)C[C@H](O)[C@@H](N)[C@H]([C@H](O)[C@H](O)CO)O3)[C@H]2O)[C@H](O)[C@H]1O` was tested, and the pIC50 [1] was 5.10, the pIC50 [2] was 5.40 and the pIC50 [3] was 3.60. It also gave a pIC50 [4] of 4.49 and a pIC50 [5] of 5.25.

`N[C@H]1[C@H]([C@H](O)[C@H](O)CO)O[C@@](O[C@H]2[C@@H](O)[C@@H](CO)O[C@@H](O[C@H]3[C@H](O)[C@@H](O)[C@H](OCCCCCSCCC[Si](CCCSCCCCCO[C@@H]4O[C@H](CO)[C@@H](O[C@@H]5O[C@H](CO)[C@H](O)[C@H](O[C@]6(C(=O)O)C[C@H](O)[C@@H](N)[C@H]([C@H](O)[C@H](O)CO)O6)[C@H]5O)[C@H](O)[C@H]4O)(CCCSCCCCCO[C@@H]4O[C@H](CO)[C@@H](O[C@@H]5O[C@H](CO)[C@H](O)[C@H](O[C@]6(C(=O)O)C[C@H](O)[C@@H](N)[C@H]([C@H](O)[C@H](O)CO)O6)[C@H]5O)[C@H](O)[C@H]4O)c4ccccc4)O[C@@H]3CO)[C@@H]2O)(C(=O)O)C[C@@H]1O` showed a pIC50 [1] of 4.19, a pIC50 [2] of 3.90 and a pIC50 [3] of 3.60. It also gave a pIC50 [4] of 3.60 and a pIC50 [5] of 4.19.
